Test system: HeLa cells
Assay: Protein fatty-acylation levels in cells by chemical reporter alk-14
Assay type: cell-based, human
Conditions: nuclear lysates, in-gel fluorescence, Sirt2 inhibitor
Summary of the method: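 HeLa cells with Sirt2 perturbed by siRNA knockdown or a selective Sirt2 inhibitor were cultured with fatty-acid chemical reporter alk-14. After harvest, cytosolic and nuclear lysates were prepared and core histones extracted. Reporter-labeled proteins were conjugated to a rhodamine dye by azide-alkyne click chemistry, and fatty-acylation levels were compared by fluorescence.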

In the case of `N#C/C(=C\c1ccc(-c2cc(Cl)ccc2Cl)o1)C(=O)Nc1cccc2ncccc12` [AGK2], the “labeling of core histones by alk-14” value is reported as “enhanced”.

Reference: paper PMC4382910 (Angewandte Chemie (International ed. in English), 2014)
